The results in this text go back to ChEMBL document CHEMBL1122125, “Synthesis and in vivo antitumor activity of potential 5-fluorouracil prodrugs” (1982).

Where only a bound is given, the exact number is not on record here.

As a reminder, the ILS is how much longer treated animals lived than controls. A higher ILS goes with a large benefit in survival.

Format in all cases: functional
One assay has as its system L1210. In words: Evaluated for cytotoxicity against L1210 mouse leukemia cells. The settings on record: read-out: ID50 (the source's name). In short, it runs like this:
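L1210 murine leukemia cells in Eagle's minimal essential medium with 15% fetal calf serum, streptomycin (100 μg/mL), penicillin (100 units/mL) and 0.05 mM 2-mercaptoethanol. Cells counted by Coulter counter after 48 h exposure. ID50 is the 50% growth-inhibitory dose. Triplicate assays, standard deviation ±10%.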

The test system of assay [1] is Mus musculus. The experiment in a line: Antitumor activity was determined for average 7-day weight change against P-388 leukemia in mice at a dose of 32 mg/kg. The method in brief:
(§1)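 Male B6D2F1J mice given 10⁶ P-388 cells ip on day 0, then treated ip once daily on days 1-4 (qd × 4), 5 mice per dose group. Compounds dosed in sterile saline, except one lipophilic thioether given in 10% Tween 80. Mice weighed on days 1 and 7; mean weight per mouse on day 1 and 7-day weight change reported in g and as percent.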

The subject of assay [2] is Mus musculus. In words: Antitumor activity was determined for average 7-day weight change against P-388 leukemia in mice at a dose of 8 mg/kg. The method in brief:
as §1

The subject of assay [3] is Mus musculus. The experiment in a line: Antitumor activity was determined for average weight on day 1 against P-388 leukemia in mice at a dose of 32 mg/kg. In short, it runs like this: (§2)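 Male B6D2F1J mice, groups of 5, inoculated ip with 10⁶ P-388 cells on day 0. Drug given ip on days 1-4 (qd × 4) in sterile saline, or in 10% Tween 80 for the poorly water-soluble thioether. Average weight per mouse recorded on day 1, with reweighing on day 7 for percent weight change. Untreated control groups had 10-17 animals per experiment.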

In assay [4] the test system is Mus musculus. The experiment in a line: Antitumor activity was determined for average weight on day 1 against P-388 leukemia in mice at a dose of 8 mg/kg. In short, it runs like this: as §2
The subject of assay [5] is Mus musculus. In words: Antitumor activity was determined for average weight on day 1 against P-388 leukemia in mice at a dose of 16 mg/kg. In short, it runs like this:
as §1

Assay [6] relates to Mus musculus. In words: Percent increase in life span against P-388 leukemia in mice was determined at a dose of 32 mg/kg. The following applies: P388. The method in brief:
(§3)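 Male B6D2F1J mice, 5 per dose group, received 10⁶ P-388 cells ip on day 0. Dosing was ip qd × 4 on days 1-4 in sterile saline, or 10% Tween 80 for the butyl thioether. Median survival times of treated (T) and untreated control (C, 10-17 mice) groups were compared: %ILS = [(T/C) − 1]100. Weights taken on days 1 and 7.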

Assay [7] deals with Mus musculus. In words: Percent increase in life span against P-388 leukemia in mice was determined at a dose of 8 mg/kg. The following applies: P388. In short, it runs like this: as §3
In assay [8] the test system is Mus musculus. In words: Antitumor activity was determined for average 7-day weight change against P-388 leukemia in mice at a dose of 16 mg/kg. In short, it runs like this:
as §1

The test system of assay [9] is Mus musculus. The experiment in a line: Percent increase in life span against P-388 leukemia in mice was determined at a dose of 16 mg/kg. The settings on record: P388. In short, it runs like this:
as §3

Assay [10] deals with Mus musculus. The experiment in a line: Antitumor activity was determined for survival range of mice against P-388 leukemia in mice at a dose of 8 mg/kg. In short, it runs like this:
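Male B6D2F1J mice, 5 per dose group, implanted ip with 10⁶ P-388 leukemia cells on day 0. Drug given ip daily on days 1-4 (qd × 4) in sterile saline, or in 10% Tween 80 for the butyl thioether. Survival range recorded in days. Untreated control groups had 10-17 animals per experiment. Mice weighed on days 1 and 7.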

In assay [11] the test system is Mus musculus. In words: Antitumor activity was determined for median survival of mice against P-388 leukemia in mice at a dose of 16 mg/kg. The method in brief:
(§4)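 Male B6D2F1J mice implanted ip with 10⁶ P-388 cells on day 0; test agents given ip on days 1–4 (qd × 4) in sterile saline, or in 10% Tween 80 for the lipophilic thioether. Groups of 5 treated mice, with 10–17 untreated controls per experiment. Mice weighed on days 1 and 7 to give the 7-day weight change in g and %. Survival recorded in days as median and range.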

Assay [12] deals with Mus musculus. In words: Antitumor activity was determined for median survival of mice against P-388 leukemia in mice at a dose of 8 mg/kg. The method in brief:
as §4

Assay [13] concerns Mus musculus. The experiment in a line: Antitumor activity was determined for survival range of mice against P-388 leukemia in mice at a dose of 16 mg/kg. In short, it runs like this: as §4
The subject of assay [14] is Mus musculus. The experiment in a line: Antitumor activity was determined for survival range of mice against P-388 leukemia in mice at a dose of 32 mg/kg. In short, it runs like this: as §4
The test system of assay [15] is Mus musculus. In words: Antitumor activity was determined for median survival of mice against P-388 leukemia in mice at a dose of 32 mg/kg. The method in brief:
as §4

For assay [16], the system named is Mus musculus. In words: Antitumor activity was determined for 7-day average percent weight change against P-388 leukemia in mice at a dose of 16 mg/kg. The method in brief:
as §1

The test system of assay [17] is Mus musculus. In words: Antitumor activity was determined for 7-day average percent weight change against P-388 leukemia in mice at a dose of 8 mg/kg. The method in brief:
as §1

Assay [18] deals with Mus musculus. In words: Antitumor activity was determined for 7-day average percent weight change against P-388 leukemia in mice at a dose of 32 mg/kg. In short, it runs like this:
as §1

For `CCOC(=O)[C@H]1OC(n2cc(F)c(=O)[nH]c2=O)[C@H](O)[C@@H]1O` (stereo not given in full), the IC50 in the assay with L1210 is above 1000 µM.
On to `NC[C@H]1OC(n2cc(F)c(=O)[nH]c2=O)[C@H](O)[C@@H]1O` (stereo not given in full), for which the Average weight in the assay with Mus musculus [1] turned out to be 3.2 g mouse-1; in the assay with Mus musculus [2] it was 5.8 g mouse-1; with Mus musculus [3] it was 26.8 g mouse-1; in the assay with Mus musculus [4] it was 25.6 g mouse-1; in the assay with Mus musculus [5], 26.4 g mouse-1; in the assay with Mus musculus [8] it was 4.4 g mouse-1. Also, the increase in life span (ILS) at 32 mg/kg with Mus musculus [6] was determined as 8%. Further, in the assay on Mus musculus [7], the increase in lifespan (ILS) at 8 mg/kg stood at 0%. Besides, the increase in life span (ILS) at 16 mg/kg in the assay on Mus musculus [9] turned out to be 0%. For the same compound, the figures for the Survival range in the assay on Mus musculus [10], with Mus musculus [13] and in the assay with Mus musculus [14] were 11, 10 and 11, respectively. For the same compound, the Survival median worked out at 12 in the assay on Mus musculus [11], 12 with Mus musculus [12] and 13 with Mus musculus [15]. The Weight change in the assay with Mus musculus [16] is listed as 16%; in the assay on Mus musculus [17] it was 23%; with Mus musculus [18] it was 12%. Besides, in the assay on L1210, the IC50 was 38 µM.
